A short description of test [1]: Inhibition of tubulin in rat A10 cells assessed as induction of cellular microtubule disassembly after 18 hrs by indirect immunofluorescence technique. The class given is cell-based. Particulars: A10, 18 h. The gist of the method: (§1)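 A-10 cells plated on glass coverslips and treated with compound at varying concentrations for 18 h. After fixation, microtubules immunostained with a β-tubulin antibody (indirect immunofluorescence) and nuclei stained with DAPI. Read by fluorescence microscopy. Percentage of cellular microtubule loss estimated visually across the concentration range.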

A short description of test [2]: Displacement of [3H]colchicine from tubulin at 5 uM by DEAE-cellulose filter method. For orientation: Displacement assays read how much labelled ligand stays bound in the presence of the test substance.
Test [3] relates to A10. Nature of the test: Inhibition of tubulin in rat A10 cells assessed as disappearance of microtubule network at 20 uM after 18 hrs by fluorescence microscopy. The class given is cell-based. The gist of the method: as §1
Test [4] in a line: Inhibition of tubulin polymerization by turbidimetry. The method, boiled down: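 Tubulin at 10 µM (1.0 mg/mL). Polymerization followed turbidimetrically at 350 nm in temperature-controlled spectrophotometers.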
The subject of test [5] is MCF7. Nature of the test: Antiproliferative activity against human MCF7 cells after 24 hrs by SRB assay. The class given is functional, cell-based. Particulars: MCF7, 24 h. The method, boiled down: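 MCF-7 cells are grown for 24 h with or without drug, then for a further 48 h. Total cell protein is measured by sulforhodamine B staining, and the IC₅₀ is derived from it.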

Test [6] is described as follows: Displacement of [3H]colchicine from tubulin at 50 uM by turbidimetry. The following applies: in the assay text read “by DEAE-cellulose filter method” for “by turbidimetry”. The method, boiled down:
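Binding of [³H]colchicine to tubulin (1.0 µM, 0.1 mg/mL) is measured by the DEAE-cellulose filter method. The radioligand is at 5.0 µM and test agents at 5 or 50 µM. Each is run in triplicate.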

Experimental findings from ChEMBL document CHEMBL1157725 (Bioorg Med Chem, 2010) are described below.

Structures are written as SMILES. The source made the active and inactive calls. The rule behind the calls is not given here.

Usually EC50 stands for the concentration at which the effect is half-maximal. As usually defined, the inhibition is the drop in the measured response relative to a control, in per cent. The term IC50 denotes the concentration needed to halve the response being measured. Low readings indicate greater potency in that assay, high ones weaker potency in that assay.

On to `COc1ccc(/C=C/C(=O)c2cc(OC)c(OC)c(OC)c2)cc1O`, for which, in test [1], the half-maximal effective concentration (EC50) stood at 980 nM. For the same compound, the inhibition in test [2] came out at 88%; in test [6], 101%. In addition, the result in test [3] was Active. Also, the IC50 came to 2600 nM in test [4] and 110 nM in test [5].
